Measured values published in ChEMBL document CHEMBL5705899 (Biochem J, 2014).
Calls of active or inactive are those of the source. The rule behind the calls is not given here.

Legend:
[1] = target: Dual specificity mitogen-activated protein kinase kinase 6 (Homo sapiens) (UniProt P52564); assay: Inhibition of recombinant human N-terminal MBP-tagged MKK6 (2 to 334 residues) expressed in Escherichia coli assessed as remaining activity at 1 uM using SAPK2a as substrate incubated for 30 mins in presence of [gamma-33P]ATP by filter binding method relative to control
Sequence of Dual specificity mitogen-activated protein kinase kinase 6 (Homo sapiens) (P52564 whole entry, the tested form may be a part): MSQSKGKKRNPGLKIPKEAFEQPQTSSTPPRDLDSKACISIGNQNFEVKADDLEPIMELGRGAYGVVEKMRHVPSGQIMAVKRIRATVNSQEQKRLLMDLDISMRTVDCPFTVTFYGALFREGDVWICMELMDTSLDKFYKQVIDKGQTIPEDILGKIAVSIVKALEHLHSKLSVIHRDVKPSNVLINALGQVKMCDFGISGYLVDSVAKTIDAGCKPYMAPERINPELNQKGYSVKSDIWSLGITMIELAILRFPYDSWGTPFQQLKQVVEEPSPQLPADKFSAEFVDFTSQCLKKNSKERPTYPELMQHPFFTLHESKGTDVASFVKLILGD

[2] = target: Interleukin-1 receptor-associated kinase 1 (Homo sapiens) (UniProt P51617); assay: Inhibition of recombinant human N-terminal GST-tagged IRAK1 (1 to 712 residues) expressed in baculovirus infected Sf21 cells assessed as remaining activity at 1 uM using MBP as substrate incubated for 30 mins in presence of [gamma-33P]ATP by filter binding method relative to control
[3] = target: Serine/threonine-protein kinase PAK 2 (Homo sapiens) (UniProt Q13177); assay: Inhibition of PAK2 (unknown origin) assessed as remaining activity at 1 uM relative to control
Procedure, shortened: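 Dundee panel of 140 protein kinases, tested at a single 1 μM concentration. Each assay was run in triplicate. Remaining activity is expressed relative to a control reaction without inhibitor, as mean ± S.D. Conditions for each kinase were those of the screening centre.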

[4] = target: Dual specificity protein kinase TTK (Homo sapiens) (UniProt P33981); assay: Inhibition of recombinant human N-terminal His6-tagged TTK (1 to 857 residues) expressed in baculovirus infected Sf21 cells assessed as remaining activity at 1 uM using RSRSRSRSRSRSRSR as substrate incubated for 30 mins in presence of [gamma-33P]ATP by filter binding method relative to control
[5] = target: Ephrin type-B receptor 4 (Homo sapiens) (UniProt P54760); assay: Inhibition of recombinant human N-terminal His6-tagged EPHB4 (561 to 987 residues) expressed in baculovirus infected Sf21 cells assessed as remaining activity at 1 uM using Poly (Glu,Tyr) as substrate incubated for 30 mins in presence of [gamma-33P]ATP by filter binding method relative to control
Sequence of Ephrin type-B receptor 4 (Homo sapiens) (P54760 whole entry, the tested form may be a part): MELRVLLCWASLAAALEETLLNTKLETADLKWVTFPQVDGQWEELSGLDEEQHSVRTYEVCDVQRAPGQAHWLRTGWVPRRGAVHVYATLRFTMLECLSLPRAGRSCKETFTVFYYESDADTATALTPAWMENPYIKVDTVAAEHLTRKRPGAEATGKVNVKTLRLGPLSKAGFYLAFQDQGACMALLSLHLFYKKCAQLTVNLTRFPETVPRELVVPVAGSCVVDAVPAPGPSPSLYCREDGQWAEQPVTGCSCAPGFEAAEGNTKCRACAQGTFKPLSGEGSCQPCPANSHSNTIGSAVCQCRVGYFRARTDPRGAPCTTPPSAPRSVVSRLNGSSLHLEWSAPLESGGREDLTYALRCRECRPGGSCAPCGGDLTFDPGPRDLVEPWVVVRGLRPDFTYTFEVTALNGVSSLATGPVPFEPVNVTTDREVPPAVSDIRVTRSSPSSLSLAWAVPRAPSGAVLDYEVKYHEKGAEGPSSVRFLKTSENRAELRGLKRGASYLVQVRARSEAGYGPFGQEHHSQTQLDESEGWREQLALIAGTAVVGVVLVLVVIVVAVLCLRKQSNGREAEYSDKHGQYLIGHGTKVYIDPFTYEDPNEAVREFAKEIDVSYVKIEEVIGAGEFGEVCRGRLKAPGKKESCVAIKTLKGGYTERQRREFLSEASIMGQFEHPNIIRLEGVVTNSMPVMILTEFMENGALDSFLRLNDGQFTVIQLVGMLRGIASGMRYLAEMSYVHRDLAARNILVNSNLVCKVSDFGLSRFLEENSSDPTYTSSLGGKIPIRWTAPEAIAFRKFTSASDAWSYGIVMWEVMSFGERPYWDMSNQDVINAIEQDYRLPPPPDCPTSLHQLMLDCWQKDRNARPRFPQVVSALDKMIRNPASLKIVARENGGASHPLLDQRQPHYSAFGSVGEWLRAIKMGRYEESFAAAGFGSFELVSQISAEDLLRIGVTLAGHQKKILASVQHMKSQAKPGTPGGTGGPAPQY

[6] = target: Misshapen-like kinase 1 (Homo sapiens) (UniProt Q8N4C8); assay: Inhibition of recombinant human N-terminal GST-tagged MINK1 (1 to 320 residues) expressed in baculovirus infected Sf21 cells assessed as remaining activity at 1 uM using MBP as substrate incubated for 30 mins in presence of [gamma-33P]ATP by filter binding method relative to control
Sequence of Misshapen-like kinase 1 (Homo sapiens) (Q8N4C8 whole entry, looked up, the tested form may be a part): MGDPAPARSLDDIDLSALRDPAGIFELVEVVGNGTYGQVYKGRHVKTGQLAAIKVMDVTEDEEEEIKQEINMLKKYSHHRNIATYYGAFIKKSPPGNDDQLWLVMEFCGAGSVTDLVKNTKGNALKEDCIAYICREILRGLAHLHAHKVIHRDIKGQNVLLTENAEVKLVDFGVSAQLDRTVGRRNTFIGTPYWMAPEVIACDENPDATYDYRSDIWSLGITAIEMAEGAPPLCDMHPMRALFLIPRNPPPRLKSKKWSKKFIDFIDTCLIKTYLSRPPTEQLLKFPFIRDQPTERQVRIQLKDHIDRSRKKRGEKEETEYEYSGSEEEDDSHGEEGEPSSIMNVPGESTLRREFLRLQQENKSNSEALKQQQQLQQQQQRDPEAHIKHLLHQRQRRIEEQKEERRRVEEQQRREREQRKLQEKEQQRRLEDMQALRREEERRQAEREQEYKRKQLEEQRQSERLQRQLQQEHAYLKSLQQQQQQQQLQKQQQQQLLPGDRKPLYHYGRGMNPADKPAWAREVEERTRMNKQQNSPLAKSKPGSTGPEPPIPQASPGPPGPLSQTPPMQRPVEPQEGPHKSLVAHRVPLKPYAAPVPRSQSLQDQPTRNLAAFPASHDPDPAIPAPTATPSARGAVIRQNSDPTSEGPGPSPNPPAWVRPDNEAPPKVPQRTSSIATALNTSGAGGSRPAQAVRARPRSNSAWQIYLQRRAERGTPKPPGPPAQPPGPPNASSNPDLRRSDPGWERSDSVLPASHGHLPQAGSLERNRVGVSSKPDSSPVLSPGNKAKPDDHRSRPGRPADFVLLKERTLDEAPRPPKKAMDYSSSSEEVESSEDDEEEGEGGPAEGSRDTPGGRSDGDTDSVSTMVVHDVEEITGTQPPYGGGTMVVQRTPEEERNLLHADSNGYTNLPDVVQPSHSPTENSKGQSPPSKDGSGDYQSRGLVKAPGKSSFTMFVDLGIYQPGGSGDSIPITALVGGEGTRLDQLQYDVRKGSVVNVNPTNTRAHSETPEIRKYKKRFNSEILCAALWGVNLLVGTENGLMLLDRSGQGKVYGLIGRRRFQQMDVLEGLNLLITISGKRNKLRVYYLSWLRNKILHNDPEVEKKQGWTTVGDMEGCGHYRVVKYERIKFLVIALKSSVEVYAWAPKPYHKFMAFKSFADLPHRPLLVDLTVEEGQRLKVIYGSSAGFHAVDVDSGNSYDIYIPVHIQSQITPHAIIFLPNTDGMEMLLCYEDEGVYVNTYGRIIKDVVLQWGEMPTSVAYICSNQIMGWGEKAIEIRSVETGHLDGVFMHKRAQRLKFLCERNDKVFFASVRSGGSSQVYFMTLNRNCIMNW

[7] = target: Tyrosine-protein kinase SYK (Homo sapiens) (UniProt P43405); assay: Inhibition of recombinant human N-terminal His6-tagged SYK (1 to 635 residues) expressed in baculovirus infected Sf21 cells assessed as remaining activity at 1 uM using Poly (Glu,Tyr) as substrate incubated for 30 mins in presence of [gamma-33P]ATP by filter binding method relative to control
[8] = target: Tyrosine-protein kinase Lyn (Homo sapiens) (UniProt P07948); assay: Inhibition of human LYN at 1 uM using polyEY as substrate in presence of 33P-ATP by ProQinase assay
[9] = target: CDK1/Cyclin E (Homo sapiens) (UniProt P06493+P24864); assay: Inhibition of human CDK1/Cyclin E1at 1 uM using RBER-CHKtide as substrate in presence of 33P-ATP by ProQinase assay; type: protein-complex assay
Sequence of CDK1/Cyclin E (Homo sapiens) (P06493 whole entry, looked up): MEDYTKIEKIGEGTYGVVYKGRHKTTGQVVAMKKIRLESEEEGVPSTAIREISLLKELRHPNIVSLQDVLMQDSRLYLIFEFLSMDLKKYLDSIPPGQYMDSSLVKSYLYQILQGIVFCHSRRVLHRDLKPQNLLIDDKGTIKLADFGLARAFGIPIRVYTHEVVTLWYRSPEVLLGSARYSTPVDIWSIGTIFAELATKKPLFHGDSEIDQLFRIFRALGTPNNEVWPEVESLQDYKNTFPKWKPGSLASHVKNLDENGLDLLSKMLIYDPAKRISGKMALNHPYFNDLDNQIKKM
Sequence of CDK1/Cyclin E (Homo sapiens) (P24864 whole entry, looked up): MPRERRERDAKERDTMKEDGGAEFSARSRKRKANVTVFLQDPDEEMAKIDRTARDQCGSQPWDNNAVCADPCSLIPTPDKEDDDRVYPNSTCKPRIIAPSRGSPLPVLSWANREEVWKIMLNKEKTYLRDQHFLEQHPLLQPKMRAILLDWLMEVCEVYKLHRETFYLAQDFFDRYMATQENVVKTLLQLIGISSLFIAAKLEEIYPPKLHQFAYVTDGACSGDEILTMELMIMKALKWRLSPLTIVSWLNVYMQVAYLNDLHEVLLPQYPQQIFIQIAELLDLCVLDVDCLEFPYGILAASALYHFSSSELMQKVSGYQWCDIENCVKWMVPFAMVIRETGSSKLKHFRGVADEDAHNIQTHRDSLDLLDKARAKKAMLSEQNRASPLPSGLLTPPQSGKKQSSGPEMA

[10] = target: Receptor tyrosine-protein kinase erbB-2 (Homo sapiens) (UniProt P04626); assay: Inhibition of human ERBB2 at 1 uM using polyEY as substrate in presence of 33P-ATP by ProQinase assay
[11] = target: Aurora kinase C (Homo sapiens) (UniProt Q9UQB9); assay: Inhibition of human AuroraC at 1 uM using bio-4xCHKT as substrate in presence of 33P-ATP by ProQinase assay
Sequence of Aurora kinase C (Homo sapiens) (Q9UQB9 whole entry): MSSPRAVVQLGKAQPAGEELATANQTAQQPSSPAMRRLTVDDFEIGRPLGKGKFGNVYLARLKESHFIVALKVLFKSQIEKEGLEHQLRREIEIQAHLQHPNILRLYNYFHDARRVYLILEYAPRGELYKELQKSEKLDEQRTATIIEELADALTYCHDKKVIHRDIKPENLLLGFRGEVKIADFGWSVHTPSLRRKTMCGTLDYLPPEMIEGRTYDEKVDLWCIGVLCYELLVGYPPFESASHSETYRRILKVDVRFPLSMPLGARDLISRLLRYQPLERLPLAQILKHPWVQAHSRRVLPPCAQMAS

[12] = target: Protein kinase C alpha type (Homo sapiens) (UniProt P17252); assay: Inhibition of human PKCalpha at 1 uM using 3xChocktide-PKC as substrate in presence of 33P-ATP by ProQinase assay
[13] = target: Lymphokine-activated killer T-cell-originated protein kinase (Homo sapiens) (UniProt Q96KB5); assay: Inhibition of human PBK at 1 uM using histon H1 as substrate in presence of 33P-ATP by ProQinase assay
[14] = target: RAC-alpha serine/threonine-protein kinase (Homo sapiens) (UniProt P31749); assay: Inhibition of human AKT1 at 1 uM using RBER-GSK3 as substrate in presence of 33P-ATP by ProQinase assay
[15] = target: CDK8/Cyclin C (Homo sapiens) (UniProt P49336+P24863); assay: Inhibition of human CDK8/CyclinC at 1 uM using RBER-CHKtide as substrate in presence of 33P-ATP by ProQinase assay; type: protein-complex assay
[16] = target: Ribosomal protein S6 kinase alpha-4 (Homo sapiens) (UniProt O75676); assay: Inhibition of human RPS6KA4 at 1 uM using RBER-CHKtide as substrate in presence of 33P-ATP by ProQinase assay
[17] = target: Dual specificity mitogen-activated protein kinase kinase 2 (Homo sapiens) (UniProt P36507); assay: Inhibition of human MEK2 at 1 uM using RBER-IRStide as substrate in presence of 33P-ATP by ProQinase assay
[18] = target: Death-associated protein kinase 3 (Homo sapiens) (UniProt O43293); assay: Inhibition of human DAPK3 at 1 uM using RBER-GSK3 as substrate in presence of 33P-ATP by ProQinase assay
[19] = target: Protein kinase C eta type (Homo sapiens) (UniProt P24723); assay: Inhibition of human PKCeta at 1 uM using histon H2B as substrate in presence of 33P-ATP by ProQinase assay
[20] = target: Serine/threonine-protein kinase NLK (Homo sapiens) (UniProt Q9UBE8); assay: Inhibition of human NLK at 1 uM using RBER-GSK3 as substrate in presence of 33P-ATP by ProQinase assay
Sequence of Serine/threonine-protein kinase NLK (Homo sapiens) (Q9UBE8 whole entry): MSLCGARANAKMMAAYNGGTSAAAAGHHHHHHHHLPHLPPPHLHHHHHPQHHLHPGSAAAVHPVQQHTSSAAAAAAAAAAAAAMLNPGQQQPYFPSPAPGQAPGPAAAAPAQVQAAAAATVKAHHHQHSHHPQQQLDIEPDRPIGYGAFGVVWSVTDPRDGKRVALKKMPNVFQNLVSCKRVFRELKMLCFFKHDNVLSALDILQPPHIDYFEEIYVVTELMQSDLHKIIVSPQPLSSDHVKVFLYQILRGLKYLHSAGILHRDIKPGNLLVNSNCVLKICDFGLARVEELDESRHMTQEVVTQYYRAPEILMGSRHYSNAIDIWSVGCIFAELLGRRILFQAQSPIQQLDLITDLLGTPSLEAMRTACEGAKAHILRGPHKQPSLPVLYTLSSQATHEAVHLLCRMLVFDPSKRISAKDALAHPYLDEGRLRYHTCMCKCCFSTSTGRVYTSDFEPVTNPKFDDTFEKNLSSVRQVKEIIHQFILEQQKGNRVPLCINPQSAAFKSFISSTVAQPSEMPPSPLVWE

[21] = target: Serine/threonine-protein kinase haspin (Homo sapiens) (UniProt Q8TF76); assay: Inhibition of human GSG2 at 1 uM using histon H3 as substrate in presence of 33P-ATP by ProQinase assay
Sequence of Serine/threonine-protein kinase haspin (Homo sapiens) (Q8TF76 whole entry): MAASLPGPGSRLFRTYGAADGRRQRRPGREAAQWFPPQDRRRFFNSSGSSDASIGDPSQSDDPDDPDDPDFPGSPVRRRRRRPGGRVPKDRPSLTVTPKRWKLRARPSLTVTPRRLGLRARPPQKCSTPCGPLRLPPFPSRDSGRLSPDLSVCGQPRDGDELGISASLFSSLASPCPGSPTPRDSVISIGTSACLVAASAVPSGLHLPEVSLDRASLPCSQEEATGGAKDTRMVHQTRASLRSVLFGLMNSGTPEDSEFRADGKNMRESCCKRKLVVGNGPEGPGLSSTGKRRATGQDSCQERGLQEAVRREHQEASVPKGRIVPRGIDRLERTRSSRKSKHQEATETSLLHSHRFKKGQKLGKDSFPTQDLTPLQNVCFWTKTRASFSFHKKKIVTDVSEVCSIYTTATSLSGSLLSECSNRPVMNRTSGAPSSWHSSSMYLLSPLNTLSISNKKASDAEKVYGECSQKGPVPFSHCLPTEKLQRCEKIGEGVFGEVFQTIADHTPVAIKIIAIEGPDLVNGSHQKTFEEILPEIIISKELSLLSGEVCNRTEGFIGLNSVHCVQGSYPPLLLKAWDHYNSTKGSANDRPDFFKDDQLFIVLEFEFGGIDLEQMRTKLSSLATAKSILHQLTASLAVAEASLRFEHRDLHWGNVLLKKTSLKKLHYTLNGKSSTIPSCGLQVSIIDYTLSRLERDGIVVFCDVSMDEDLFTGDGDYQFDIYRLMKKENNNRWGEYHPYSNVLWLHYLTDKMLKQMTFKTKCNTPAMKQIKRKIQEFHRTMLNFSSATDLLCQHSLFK

[22] = target: Calcium/calmodulin-dependent protein kinase type II subunit alpha (Homo sapiens) (UniProt Q9UQM7); assay: Inhibition of human CAMK2A at 1 uM using RBER-CHKtide as substrate in presence of 33P-ATP by ProQinase assay
[23] = target: Mitogen-activated protein kinase 13 (Homo sapiens) (UniProt O15264); assay: Inhibition of human p38delta at 1 uM using RBER-CHKtide as substrate in presence of 33P-ATP by ProQinase assay
[24] = target: G protein-coupled receptor kinase 4 (Homo sapiens) (UniProt P32298); assay: Inhibition of human GRK4 at 1 uM using casein as substrate in presence of 33P-ATP by ProQinase assay
[25] = target: Serine/threonine-protein kinase Nek7 (Homo sapiens) (UniProt Q8TDX7); assay: Inhibition of human NEK7 at 1 uM using casein as substrate in presence of 33P-ATP by ProQinase assay

**Q.** What does the source list for `CC(C)(O)CNc1ncc(-c2ccnc(Nc3ccnc(Cl)c3)n2)c(CC2CC2)n1`?
**A.** Activity [1]: 124%; Activity [2]: 112%; Activity [3]: 111%; Activity [4]: 108%; Activity [5]: 106%; Activity [6]: 103%; Activity [7]: 91%; inhibition [8]: inactive; inhibition [9]: inactive; inhibition [10]: inactive; inhibition [11]: inactive; inhibition [12]: inactive; inhibition [13]: inactive; inhibition [14]: inactive; inhibition [15]: inactive; inhibition [16]: inactive; inhibition [17]: inactive; inhibition [18]: inactive; inhibition [19]: inactive; inhibition [20]: inactive; inhibition [21]: inactive; inhibition [22]: inactive; inhibition [23]: inactive; inhibition [24]: inactive; inhibition [25]: inactive
